Source: ChEMBL document CHEMBL1681772 (Bioorg Med Chem, 2011)

The compounds below were run against T1, Prostaglandin G/H synthase 1 (Ovis aries, UniProt P05979) (assay: Inhibition of ovine COX1 assessed as PGF2alpha level by EIA).
T1 sequence (P05979 whole entry): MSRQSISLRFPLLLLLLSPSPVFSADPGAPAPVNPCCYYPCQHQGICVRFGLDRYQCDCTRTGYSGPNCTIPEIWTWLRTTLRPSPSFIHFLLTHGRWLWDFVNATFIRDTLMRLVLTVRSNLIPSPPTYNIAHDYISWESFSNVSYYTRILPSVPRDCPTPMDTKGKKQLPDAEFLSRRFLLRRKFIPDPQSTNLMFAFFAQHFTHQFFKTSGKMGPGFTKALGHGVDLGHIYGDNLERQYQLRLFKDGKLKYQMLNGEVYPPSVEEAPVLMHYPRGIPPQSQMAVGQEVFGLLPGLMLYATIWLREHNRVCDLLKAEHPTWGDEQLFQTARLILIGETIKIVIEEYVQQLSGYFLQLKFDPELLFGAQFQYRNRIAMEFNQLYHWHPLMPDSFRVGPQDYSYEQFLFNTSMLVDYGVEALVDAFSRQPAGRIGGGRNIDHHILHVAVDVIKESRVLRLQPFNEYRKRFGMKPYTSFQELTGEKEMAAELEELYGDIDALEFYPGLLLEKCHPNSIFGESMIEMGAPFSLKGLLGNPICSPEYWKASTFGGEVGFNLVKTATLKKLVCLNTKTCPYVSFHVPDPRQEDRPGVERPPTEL
In short: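 Ovine COX-1 with heme in 0.1 M Tris-HCl pH 8.0 (5 mM EDTA, 2 mM phenol); compound at […] (final), 2 min preincubation at 37 °C. Started with arachidonic acid (100 µM), stopped after 2 min with 1 M HCl. PGH2 reduced to PGF2α by stannous chloride and quantified by EIA (18 h, room temperature; Ellman's reagent, 410 nm). IC50 from percent inhibition, mean of two determinations.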

SMILES | IC50 [µM]
COC1(c2cccc(CS(=O)(=O)Nc3ccccc3OCc3ccccc3)c2)CCOCC1 | 14.8
COC1(c2cccc(CS(=O)(=O)Nc3ccc(Cl)cc3OCc3ccccc3)c2)CCOCC1 | 24.4
COC1(c2cccc(CS(=O)(=O)Nc3ccc([N+](=O)[O-])cc3OCc3ccccc3)c2)CCOCC1 | 7.9
CCOC(=O)c1ccc(OCc2ccccc2)c(NS(=O)(=O)Cc2cccc(C3(OC)CCOCC3)c2)c1 | 11.6
COC1(c2cccc(CNc3ccccc3OCc3ccccc3)c2)CCOCC1 | > 100
COC1(c2cccc(CNc3ccc(Cl)cc3OCc3ccccc3)c2)CCOCC1 | 34.6
COC1(c2cccc(CNc3cc(Cl)ccc3OCc3ccccc3)c2)CCOCC1 | > 100
COC1(c2cccc(CNc3ccc([N+](=O)[O-])cc3OCc3ccccc3)c2)CCOCC1 | 88.8
COC1(c2cccc(COc3ccccc3OCc3ccccc3)c2)CCOCC1 | > 100
COC1(c2cccc(COc3ccc(Cl)cc3OCc3ccccc3)c2)CCOCC1 | > 100
COC1(c2cccc(COc3ccc(Br)cc3OCc3ccccc3)c2)CCOCC1 | > 100
CCOC(=O)c1ccc(OCc2cccc(C3(OC)CCOCC3)c2)c(OCc2ccccc2)c1 | 44.2
CS(=O)(=O)Nc1ccc([N+](=O)[O-])cc1Oc1ccccc1 [NIMESULIDE] | 6.2

More lines, now with the values ahead:

IC50 [µM] | SMILES
15.6 | COC1(c2cccc(CS(=O)(=O)Nc3cc(Cl)ccc3OCc3ccccc3)c2)CCOCC1
16.5 | COC1(c2cccc(CS(=O)(=O)Nc3cc(C)ccc3OCc3ccccc3)c2)CCOCC1
> 100 | COC1(c2cccc(CN(c3ccccc3OCc3ccccc3)S(C)(=O)=O)c2)CCOCC1
> 100 | COC1(c2cccc(CN(c3ccc(Cl)cc3OCc3ccccc3)S(C)(=O)=O)c2)CCOCC1
> 100 | COC1(c2cccc(CN(c3cc(Cl)ccc3OCc3ccccc3)S(C)(=O)=O)c2)CCOCC1
> 100 | COC1(c2cccc(CN(c3cc(C)ccc3OCc3ccccc3)S(C)(=O)=O)c2)CCOCC1
13.5 | COC1(c2cccc(CN(c3ccc([N+](=O)[O-])cc3OCc3ccccc3)S(C)(=O)=O)c2)CCOCC1
> 100 | COC1(c2cccc(CNc3cc(C)ccc3OCc3ccccc3)c2)CCOCC1
